Results: ChEMBL document CHEMBL5154669, “G-Quadruplex DNA as a Target in Pathogenic Bacteria: Efficacy of an Extended Naphthalene Diimide Ligand and Its Mode of Action” (J Med Chem, 2022)
≈ marks a conversion by molar mass, not a printed value. One block for each compound: values may come before it. Calls of active or inactive are those of the source. The calls are words filed in the database; no cut-off is given here. Where a SMILES comes first, the peptide text is derived from it. Bridges are numbered along the chain shown (N, C = ends). [ ]: non-standard residue; d: D form. The star is where a group is joined. X1 = CC[C@H](C)CCCCC(=O)*; Orn = NCCC[C@H](N)C(=O)O; Dab = NCC[C@H](N)C(=O)O

Key:
[1] = test system: Staphylococcus aureus; experiment: Bacteriolytic activity against Staphylococcus aureus LMG 8224 incubated for 2 hrs; type: functional, organism-based
Procedure, shortened: (§1)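 Cultures grown 20 h were washed three times in HEPES with 5% glucose, adjusted to OD600 0.5 and exposed at 37 °C. OD600 was followed every 15 min for 2 h. Controls for E. coli were polymyxin B (2 μM) and erythromycin (32 μM). Controls for Gram-positive strains were gramicidin S (2 μM) and chloramphenicol (16 μM). Cells were then spotted on cMHB agar, 20 h, 37 °C, in triplicate.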

[2] = test system: Enterococcus faecium; experiment: Bacteriolytic activity against Enterococcus faecium LMG 16003 incubated for 2 hrs; type: functional, organism-based; procedure, shortened: as §1
[3] = test system: Bacillus cereus; experiment: Bacteriolytic activity against Bacillus cereus ATCC 10987 incubated for 2 hrs; type: functional, organism-based; procedure, shortened: as §1
[4] = test system: Escherichia coli; experiment: Bacteriolytic activity against Escherichia coli LMG 8223 incubated for 2 hrs; type: functional, organism-based; procedure, shortened: as §1
[5] = test system: Bacillus cereus; experiment: Antibacterial activity against Bacillus cereus ATCC 10987 assessed as inhibition of bacterial growth incubated for 20 hrs by CLSI based broth microdilution method; type: functional
Procedure, shortened: (§2)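 Broth microdilution in cation-adjusted Mueller-Hinton broth following CLSI guidelines. DMSO stocks were at 10 mM; compounds were twofold serially diluted over 128 to 2 μM. The inoculum was at 5 × 10⁵, prepared from colonies grown 20 h at 37 °C and adjusted to 0.5 McFarland. Plates ran 20 h at 37 °C with OD600 read-out. MIC was the lowest concentration inhibiting visible growth, in triplicate.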

[6] = test system: Enterococcus faecium; experiment: Antibacterial activity against Enterococcus faecium LMG 11423 assessed as inhibition of bacterial growth incubated for 20 hrs by CLSI based broth microdilution method; settings: LMG 11423, 20 h
[7] = test system: Pseudomonas aeruginosa; experiment: Antibacterial activity against Pseudomonas aeruginosa LMG 6395 assessed as inhibition of bacterial growth incubated for 20 hrs by CLSI based broth microdilution method; type: functional; procedure, shortened: as §2
[8] = test system: Klebsiella pneumoniae; experiment: Antibacterial activity against Klebsiella pneumoniae LMG 20218 assessed as inhibition of bacterial growth incubated for 20 hrs by CLSI based broth microdilution method; type: functional; procedure, shortened: as §2
[9] = test system: DNA; experiment: Stabilization of Escherichia coli in G-quadruplex DNA GGG GCG GGG TGG GTT GG assessed as melting temperature at 10 uM incubated for 16 hrs by FRET method; type: nucleic-acid assay
[10] = test system: Staphylococcus aureus; experiment: Antibacterial activity against Staphylococcus aureus LMG 10147 assessed as inhibition of bacterial growth incubated for 20 hrs by CLSI based broth microdilution method; type: functional; procedure, shortened: as §2
[11] = test system: DNA; experiment: Stabilization of Escherichia coli in G-quadruplex DNA GGG GGA GGA GGA CGG GGG assessed as melting temperature at 10 uM incubated for 16 hrs by […]; type: nucleic-acid assay
Procedure, shortened: (§3)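 Readout was CD melting, not FRET: 2.5 μM oligonucleotide in 10 mM lithium cacodylate pH 7.4 with KCl set per sequence (initial Tm 60-70 °C). Annealed 95 °C 5 min, cooled to room temperature over 4 h, then ligand 10 μM (4 equiv) equilibrated 16 h at 20 °C. Ellipticity at 260 nm tracked every 0.1 °C, 20-95 °C at 5 °C/min; Tm by van't Hoff two-state fit.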

[12] = test system: Salmonella enterica; experiment: Antibacterial activity against Salmonella enterica LMG 07233 assessed as inhibition of bacterial growth incubated for 20 hrs by CLSI based broth microdilution method; type: functional; procedure, shortened: as §2
[13] = test system: DNA; experiment: Stabilization of Escherichia coli in G-quadruplex DNA GGT GGG GAG GGG TAA GGG G assessed as melting temperature at 10 uM incubated for 16 hrs by […]; type: nucleic-acid assay; procedure, shortened: as §3
[14] = test system: DNA; experiment: Stabilization of Escherichia coli in G-quadruplex DNA GGG GCG GGG TGG GTT GG assessed as change in melting temperature at 10 uM incubated for 16 hrs by CD melting method
[15] = test system: DNA; experiment: Stabilization of Staphylococcus aureus in G-quadruplex DNA GGA AGG AGG GGT GAC AGG G assessed as melting temperature at 10 uM incubated for 16 hrs […]; type: nucleic-acid assay; procedure, shortened: as §3
[16] = test system: DNA; experiment: Stabilization of Staphylococcus aureus in G-quadruplex DNA GGGTTTGGGGCGGCGGTTGG assessed as change in melting temperature at 10 uM incubated for 16 hrs by FRET method; type: nucleic-acid assay
[17] = test system: Acinetobacter baumannii; experiment: Antibacterial activity against Acinetobacter baumannii LMG 01041 assessed as inhibition of bacterial growth incubated for 20 hrs by CLSI based broth microdilution method; type: functional; procedure, shortened: as §2
[18] = test system: Enterococcus faecalis; experiment: Antibacterial activity against Enterococcus faecalis V583 assessed as inhibition of bacterial growth incubated for 20 hrs by CLSI based broth microdilution method; type: functional; procedure, shortened: as §2
[19] = test system: DNA; experiment: Stabilization of Staphylococcus aureus in G Quadruplex DNA GGGGCTAATTGGGGCTGGTGG assessed as change in melting temperature at 10 uM incubated for 16 hrs by […]; type: nucleic-acid assay; procedure, shortened: as §3
[20] = test system: Enterococcus faecalis; experiment: Antibacterial activity against Enterococcus faecalis LMG 16216 assessed as inhibition of bacterial growth incubated for 20 hrs by CLSI based broth microdilution method; type: functional; procedure, shortened: as §2
[21] = test system: DNA; experiment: Stabilization of Staphylococcus aureus in G-quadruplex DNA GGGTTTGGGGCGGCGGTTGG assessed as melting temperature at 10 uM incubated for 16 hrs by […]; type: nucleic-acid assay; procedure, shortened: as §3
[22] = test system: Enterobacter cloacae; experiment: Antibacterial activity against Enterobacter cloacae LMG 02783 assessed as inhibition of bacterial growth incubated for 20 hrs by CLSI based broth microdilution method; type: functional; procedure, shortened: as §2
[23] = test system: Escherichia coli; experiment: Antibacterial activity against Escherichia coli LMG 8223 assessed as inhibition of bacterial growth incubated for 20 hrs by CLSI based broth microdilution method; type: functional; procedure, shortened: as §2
[24] = test system: Enterococcus faecium; experiment: Antibacterial activity against Enterococcus faecium LMG 16003 assessed as inhibition of bacterial growth incubated for 20 hrs by CLSI based broth microdilution method; type: functional; procedure, shortened: as §2
[25] = test system: Klebsiella aerogenes; experiment: Antibacterial activity against Enterobacter aerogenes LMG 02094 assessed as inhibition of bacterial growth incubated for 20 hrs by CLSI based broth microdilution method; type: functional; procedure, shortened: as §2
[26] = test system: Staphylococcus aureus; experiment: Antibacterial activity against Staphylococcus aureus LMG 8224 assessed as inhibition of bacterial growth incubated for 20 hrs by CLSI based broth microdilution method; type: functional; procedure, shortened: as §2
[27] = test system: DNA; experiment: Stabilization of Staphylococcus aureus in G-quadruplex DNA GGA AGG AGG GGT GAC AGG G assessed as change in melting temperature at 10 uM incubated for 16 hrs by […]; type: nucleic-acid assay; procedure, shortened: as §3
[28] = test system: Staphylococcus epidermidis; experiment: Antibacterial activity against Staphylococcus epidermidis Tu3298 assessed as inhibition of bacterial growth incubated for 20 hrs by CLSI based broth microdilution method; type: functional; procedure, shortened: as §2
[29] = test system: Staphylococcus aureus; experiment: Antibacterial activity against Staphylococcus aureus LMG 15975 assessed as inhibition of bacterial growth incubated for 20 hrs by CLSI based broth microdilution method; type: functional; procedure, shortened: as §2
[30] = test system: DNA; experiment: Stabilization of Escherichia coli in G-quadruplex DNA GGT GGG GAG GGG TAA GGG G assessed as change in melting temperature at 10 uM incubated for 16 hrs by FRET method; type: nucleic-acid assay; settings: in the assay text read “by CD melting method” for “by FRET method”; procedure, shortened: as §3
[31] = test system: Enterococcus faecalis; experiment: Antibacterial activity against Enterococcus faecalis LMG 08222 assessed as inhibition of bacterial growth incubated for 20 hrs by CLSI based broth microdilution method; type: functional; procedure, shortened: as §2
[32] = test system: DNA; experiment: Stabilization of Staphylococcus aureus in G Quadruplex DNA GGGGCTAATTGGGGCTGGTGG assessed as melting at 10 uM incubated for 16 hrs temperature by […]; type: nucleic-acid assay; procedure, shortened: as §3
[33] = test system: Bacillus cereus; experiment: Antibacterial activity against Bacillus cereus ATCC 14579 assessed as inhibition of bacterial growth incubated for 20 hrs by CLSI based broth microdilution method; type: functional; procedure, shortened: as §2
[34] = test system: DNA; experiment: Stabilization of Escherichia coli in G-quadruplex DNA GGG GGA GGA GGA CGG GGG assessed as change in melting temperature at 10 uM incubated for 16 hrs by FRET method; type: nucleic-acid assay; settings: in the assay text read “by CD melting method” for “by FRET method”; procedure, shortened: as §3

SMILES: CC[C@H](C)CCCCC(=O)N[C@@H](CCN)C(=O)N[C@H](C(=O)N[C@@H](CCN)C(=O)N[C@H]1CCNC(=O)[C@H]([C@@H](C)O)NC(=O)[C@H](CCN)NC(=O)[C@H](CCN)NC(=O)[C@H](CC(C)C)NC(=O)[C@@H](Cc2ccccc2)NC(=O)[C@H](CCN)NC1=O)[C@@H](C)O (X1-[Dab]T[Dab][Dab][Dab][dF]L[Dab][Dab]T; lactam 4-C)
Activity [1]: Active
Activity [2]: Active
Activity [3]: Active
Activity [4]: Active

SMILES: CC(C)C[C@@H]1NC(=O)[C@H](CCCN)NC(=O)[C@H](C(C)C)NC(=O)[C@@H]2CCCN2C(=O)[C@@H](Cc2ccccc2)NC(=O)[C@H](CC(C)C)NC(=O)[C@H](CCCN)NC(=O)[C@H](C(C)C)NC(=O)[C@@H]2CCCN2C(=O)[C@@H](Cc2ccccc2)NC1=O (cyclo(V[Orn]L[dF]PV[Orn]L[dF]P))
Activity [1]: Active
Activity [2]: Active
Activity [3]: Active
Activity [4]: Active

MIC [5]: 64 µM (≈ 31.6 µg/mL)
MIC [6]: 16 µM (≈ 7.9 µg/mL)
MIC [7]: > 128 µM
MIC [8]: > 128 µM
Tm [9]: 78 °C
MIC [10]: 128 µM (≈ 63.2 µg/mL)
Tm [11]: 92.8 °C
MIC [12]: > 128 µM
Tm [13]: 72.2 °C
ΔTm [14]: 14.3 °C
Tm [15]: 76.2 °C
ΔTm [16]: 14.9 °C
MIC [17]: 64 µM (≈ 31.6 µg/mL)
MIC [18]: 32 µM (≈ 15.8 µg/mL)
ΔTm [19]: 16.6 °C
MIC [20]: 32 µM (≈ 15.8 µg/mL)
Tm [21]: 74.3 °C
MIC [22]: > 128 µM
MIC [23]: > 128 µM
MIC [24]: 16 µM (≈ 7.9 µg/mL)
MIC [25]: 64 µM (≈ 31.6 µg/mL)
MIC [26]: 128 µM (≈ 63.2 µg/mL)
ΔTm [27]: 12 °C
MIC [28]: 128 µM (≈ 63.2 µg/mL)
MIC [29]: 128 µM (≈ 63.2 µg/mL)
ΔTm [30]: 12.2 °C
MIC [31]: 64 µM (≈ 31.6 µg/mL)
Tm [32]: 77.6 °C
MIC [33]: 64 µM (≈ 31.6 µg/mL)
ΔTm [34]: 22.8 °C
SMILES: CCCNc1cc2c3c(ccc4c3c1C(=O)N(CCCN(C)C)C4=O)C(=O)N(CCCN(C)C)C2=O
